Experimental data as given in ChEMBL document CHEMBL1130878 (Bioorg Med Chem Lett, 1998).

Legend:
[1] = target: T1, Endothelin receptor type B (Sus scrofa, UniProt P35463); test: In vitro ability to inhibit specific [125I]ET1 binding to porcine kidney (inner medulla) membranes Endothelin B receptor
T1 sequence (P35463 whole entry): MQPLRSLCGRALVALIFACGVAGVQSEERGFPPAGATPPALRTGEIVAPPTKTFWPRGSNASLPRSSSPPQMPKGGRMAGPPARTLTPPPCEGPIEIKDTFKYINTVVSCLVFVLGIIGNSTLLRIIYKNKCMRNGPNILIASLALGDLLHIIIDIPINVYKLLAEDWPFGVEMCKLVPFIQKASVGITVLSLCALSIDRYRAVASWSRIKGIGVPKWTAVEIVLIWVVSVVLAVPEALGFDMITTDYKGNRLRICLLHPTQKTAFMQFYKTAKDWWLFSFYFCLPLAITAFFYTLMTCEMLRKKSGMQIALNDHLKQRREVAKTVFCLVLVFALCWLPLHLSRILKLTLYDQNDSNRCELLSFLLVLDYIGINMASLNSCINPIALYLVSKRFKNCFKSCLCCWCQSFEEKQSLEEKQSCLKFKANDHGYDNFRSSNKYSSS

[2] = tested on: Rattus norvegicus; test: Effect of compound on heart rate activity of spontaneously hypertensive rats after single oral administration of 10 mg/Kg dose; format: functional
In short: (§1)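 Conscious spontaneously hypertensive rats were given a single oral dose at 12:00, with 5% arabic gum as the control vehicle. Heart rate and motor activity were monitored by telemetry. Change from a 3 h predrug period (9:00-12:00) was expressed as AUC0-12h (12:00-24:00). n = 6-13 per group, mean ± SEM, ANOVA with Dunnett's test vs control.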

[3] = tested on: Rattus norvegicus; test: Effect of compound on heart rate activity of spontaneously hypertensive rats after single oral administration of 0.1 mg/Kg dose; format: functional; in short: as §1
[4] = tested on: Rattus norvegicus; test: ET-1 induced increase in mean arterial pressure following 3 mg/kg oral administration of compound; format: functional, Artery
[5] = Compound was evaluated for AUC after treatment with oral dose of 2 mgkg to female cynomolgus monkey; format: ADME; conditions: cercopithecidae, in vivo
In short: (§2)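 A female cynomolgus monkey (n = 1) received a single dose of either 1 mg/kg iv or 2 mg/kg orally. Plasma concentration-time data gave Cmax, tmax, AUC, clearance and Vss. Half-life was calculated over 1-8 h post administration.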

[6] = tested on: Rattus norvegicus; test: Compound was evaluated for AUC after treatment with oral dose of 2 mgkg to male wistar rats; format: ADME, organism-based; design: dose 2 mgkg, route oral; conditions: in vivo, 2 mg/kg
In short: (§3)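 Male and female Wistar rats, n = 3 per group, received a single dose of either 1 mg/kg iv or 2 mg/kg orally. Plasma levels were followed after dosing. Half-life was taken over the interval 1-8 h post administration. Oral bioavailability was derived against the iv data.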

[7] = target: T2, Endothelin-1 receptor (Rattus norvegicus, UniProt P26684); test: In vitro ability to inhibit specific [125I]ET1 binding to rat aorta membranes Endothelin A receptor; format: tissue-based
T2 sequence (P26684 whole entry): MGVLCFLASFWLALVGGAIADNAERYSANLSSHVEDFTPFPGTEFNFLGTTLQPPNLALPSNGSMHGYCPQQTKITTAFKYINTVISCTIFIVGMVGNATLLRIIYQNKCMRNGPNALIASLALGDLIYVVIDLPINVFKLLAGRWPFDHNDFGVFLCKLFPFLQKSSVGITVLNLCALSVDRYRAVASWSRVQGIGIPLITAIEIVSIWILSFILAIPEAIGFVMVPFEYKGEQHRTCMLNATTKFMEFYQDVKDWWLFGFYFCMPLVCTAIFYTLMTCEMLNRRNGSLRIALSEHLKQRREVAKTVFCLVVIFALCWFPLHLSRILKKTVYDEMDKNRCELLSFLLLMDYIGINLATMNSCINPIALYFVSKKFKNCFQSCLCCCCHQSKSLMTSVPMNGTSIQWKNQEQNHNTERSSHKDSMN

[8] = tested on: Rattus norvegicus; test: Compound was evaluated for AUC after treatment with iv dose of 1 mgkg to male wistar rats; format: ADME, organism-based; design: dose 1 mgkg, route intravenous; conditions: in vivo, 1 mg/kg; in short: as §3
[9] = Compound was evaluated for clearance after treatment with iv dose of 1 mgkg to female wistar rats; format: ADME, organism-based; design: dose 1 mgkg, route intravenous; conditions: rat, in vivo, 1 mg/kg; in short: as §3
[10] = tested on: Rattus norvegicus; test: Effect of compound on heart rate activity of spontaneously hypertensive rats after single oral administration of 3 mg/Kg dose; format: functional; in short: as §1
[11] = Compound was evaluated for AUC after treatment with iv dose of 1 mgkg to female cynomolgus monkey; format: ADME, organism-based; design: dose 1 mgkg, route intravenous; conditions: cercopithecidae, in vivo, 1 mg/kg; in short: as §2
[12] = tested on: Rattus norvegicus; test: Effect of compound on motor activity of spontaneously hypertensive rats after single oral administration of 3 mg/Kg dose; format: functional; in short: as §1
[13] = species: Oryctolagus cuniculus; test: Compound was evaluated for the functional assay performed by obtaining sarafotoxin 6c concentration-response curves [pA2(ETB)] in isolated rabbit jugularis vein
[14] = Compound was evaluated for volume of distribution (steady state) after treatment with iv dose of 1 mgkg to female cynomolgus monkey; format: ADME, organism-based; design: dose 1 mgkg, route intravenous; conditions: cercopithecidae, in vivo, 1 mg/kg, read-out: Vss; in short: as §2
[15] = Compound was evaluated for maximum concentration after treatment with oral dose of 2 mgkg to female cynomolgus monkey; format: ADME, organism-based; design: dose 2 mgkg, route oral; conditions: cercopithecidae, in vivo, 2 mg/kg; in short: as §2
[16] = Compound was evaluated for maximum concentration after treatment with oral dose of 2 mgkg to male wistar rats; format: ADME, organism-based; design: dose 2 mgkg, route oral; conditions: rat, in vivo, 2 mg/kg; in short: as §3
[17] = tested on: Rattus norvegicus; test: Effect of compound on motor activity of spontaneously hypertensive rats after single oral administration of 0.1 mg/Kg dose; format: functional; in short: as §1
[18] = Compound was evaluated for half-life after treatment with iv dose of 1 mgkg to female cynomolgus monkey; format: ADME, organism-based; design: dose 1 mgkg, route intravenous; conditions: cercopithecidae, in vivo, 1 mg/kg; in short: as §2
[19] = Compound was evaluated for clearance after treatment with iv dose of 1 mgkg to female cynomolgus monkey; format: ADME, organism-based; design: dose 1 mgkg, route intravenous; conditions: cercopithecidae, in vivo, 1 mg/kg; in short: as §2
[20] = Compound was evaluated for clearance after treatment with iv dose of 1 mgkg to male wistar rats; format: ADME, organism-based; design: dose 1 mgkg, route intravenous; conditions: rat, in vivo, 1 mg/kg; in short: as §3
[21] = Compound was evaluated for maximum concentration after treatment with oral dose of 2 mgkg to female wistar rats; format: ADME, organism-based; design: dose 2 mgkg, route oral; conditions: rat, in vivo, 2 mg/kg; in short: as §3
[22] = tested on: Rattus norvegicus; test: Effect of compound on heart rate activity of spontaneously hypertensive rats after single oral administration of 0.03 mg/Kg dose; format: functional; in short: as §1
[23] = tested on: Rattus norvegicus; test: ET-1 induced increase in mean arterial pressure following 0.1 mg/kg oral administration of compound; format: functional, Artery
[24] = tested on: Rattus norvegicus; test: Effect of compound on motor activity of spontaneously hypertensive rats after single oral administration of 0.3 mg/Kg dose; format: functional; in short: as §1
[25] = tested on: Rattus norvegicus; test: Effect of compound on heart rate activity of spontaneously hypertensive rats after single oral administration of 1 mg/Kg dose; format: functional; in short: as §1
[26] = tested on: Rattus norvegicus; test: Compound was evaluated for AUC after treatment with iv dose of 1 mgkg to female wistar rats; format: ADME, organism-based; design: dose 1 mgkg, route intravenous; conditions: in vivo, 1 mg/kg; in short: as §3
[27] = Compound was evaluated for half life after treatment with iv dose of 1 mgkg to female wistar rats; format: ADME, organism-based; design: dose 1 mgkg, route intravenous; conditions: rat, in vivo, 1 mg/kg; in short: as §3
[28] = Compound was evaluated for half life after treatment with iv dose of 1 mgkg to male wistar rats; format: ADME, organism-based; design: dose 1 mgkg, route intravenous; conditions: rat, in vivo, 1 mg/kg; in short: as §3
[29] = tested on: Rattus norvegicus; test: Compound was evaluated for AUC after treatment with oral dose of 2 mgkg to female wistar rats; format: ADME, organism-based; design: dose 2 mgkg, route oral; conditions: in vivo, 2 mg/kg; in short: as §3
[30] = tested on: Rattus norvegicus; test: Effect of compound on heart rate activity of spontaneously hypertensive rats after single oral administration of 0.3 mg/Kg dose; format: functional; in short: as §1
[31] = Compound was evaluated for maximum time to reach Cmax after treatment with oral dose of 2 mgkg to female wistar rats; format: ADME, organism-based; design: dose 2 mgkg, route oral; conditions: rat, in vivo, 2 mg/kg; in short: as §3
[32] = tested on: Rattus norvegicus; test: Effect of compound on motor activity of spontaneously hypertensive rats after single oral administration of 30 mg/Kg dose; format: functional; in short: as §1
[33] = tested on: Rattus norvegicus; test: Effect of compound on motor activity of spontaneously hypertensive rats after single oral administration of 0.03 mg/Kg dose; format: functional; in short: as §1
[34] = Compound was evaluated for volume of distribution (steady state) after treatment with iv dose of 1 mgkg to female wistar rats; format: ADME, organism-based; design: dose 1 mgkg, route intravenous; conditions: rat, in vivo, 1 mg/kg, read-out: Vss; in short: as §3
[35] = Compound was evaluated for maximum time to reach Cmax after treatment with oral dose of 2 mgkg to female cynomolgus monkey; format: ADME, organism-based; design: dose 2 mgkg, route oral; conditions: cercopithecidae, in vivo, 2 mg/kg; in short: as §2
[36] = species: Rattus norvegicus; test: Compound was evaluated for the functional assay performed by obtaining ET-1 concentration-response curves [pA2(ETA)] in isolated rat aortic rings; conditions: Aorta, read-out: pA2 (converted)
In short: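 Functional ETA assay: ET-1 concentration-response curves in isolated rat aortic rings with the endothelium removed. Antagonism is expressed as pA2.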

[37] = Compound was evaluated for maximum time to reach Cmax after treatment with oral dose of 2 mgkg to male wistar rats; format: ADME, organism-based; design: dose 2 mgkg, route oral; conditions: rat, in vivo, 2 mg/kg; in short: as §3
[38] = tested on: Rattus norvegicus; test: Effect of compound on motor activity of spontaneously hypertensive rats after single oral administration of 1 mg/Kg dose; format: functional; in short: as §1
[39] = tested on: Rattus norvegicus; test: ET-1 induced increase in mean arterial pressure following 1 mg/kg oral administration of compound; format: functional, Artery
[40] = tested on: Rattus norvegicus; test: ET-1 induced increase in mean arterial pressure following 0.3 mg/kg oral administration of compound; format: functional, Artery
[41] = Compound was evaluated for volume of distribution (steady state) after treatment with iv dose of 1 mgkg to male wistar rats; format: ADME, organism-based; design: dose 1 mgkg, route intravenous; conditions: rat, in vivo, 1 mg/kg, read-out: Vss; in short: as §3
[42] = tested on: Rattus norvegicus; test: Effect of compound on heart rate activity of spontaneously hypertensive rats after single oral administration of 30 mg/Kg dose; format: functional; in short: as §1
[43] = tested on: Rattus norvegicus; test: Effect of compound on motor activity of spontaneously hypertensive rats after single oral administration of 10 mg/Kg dose; format: functional; in short: as §1

## COc1ccc(C(=O)/C(Cc2cc(OC)c(OC)c(OC)c2)=C(\C(=O)[O-])c2ccc3nsnc3c2)cc1F.[Na+]
[1]
  IC50: 160 nM
[2]
  AUC0-12h ΔHR: -349 min-1·h
[3]
  AUC0-12h ΔHR: -341 min-1·h
[4]
  Mean arterial blood pressure: 7 mmHg
[5]
  AUC: 4260 ng·h/mL
[6]
  AUC: 1630 ng·h/mL
[7]
  IC50: 0.032 nM
[8]
  AUC: 2500 ng·h/mL
[9]
  clearance: 1.67 mL/min/kg
[10]
  AUC0-12h ΔHR: -356 min-1·h
[11]
  AUC: 3300 ng·h/mL
[12]
  AUC0-12h ΔMA: -102 units·h
[13]
  Kb: 1000 nM
[14]
  Vd: 0.1 L/kg
[15]
  Cmax: 3830 ng/mL
[16]
  Cmax: 1010 ng/mL
[17]
  AUC0-12h ΔMA: -72 units·h
[18]
  half-life: 60 min
[19]
  clearance: 5 mL/min/kg
[20]
  clearance: 6.67 mL/min/kg
[21]
  Cmax: 3160 ng/mL
[22]
  AUC0-12h ΔHR: -384 min-1·h
[23]
  Mean arterial blood pressure: 32 mmHg
[24]
  AUC0-12h ΔMA: -93 units·h
[25]
  AUC0-12h ΔHR: -344 min-1·h
[26]
  AUC: 15400 ng·h/mL
[27]
  half-life: 102 min
[28]
  half-life: 96 min
[29]
  AUC: 21300 ng·h/mL
[30]
  AUC0-12h ΔHR: -413 min-1·h
[31]
  Tmax: 30 min
[32]
  AUC0-12h ΔMA: -99 units·h
[33]
  AUC0-12h ΔMA: -97 units·h
[34]
  Vd: 0.2 L/kg
[35]
  Tmax: 30 min
[36]
  Kb: 0.316 nM
[37]
  Tmax: 30 min
[38]
  AUC0-12h ΔMA: -131 units·h
[39]
  Mean arterial blood pressure: 11 mmHg
[40]
  Mean arterial blood pressure: 24 mmHg
[41]
  Vd: 0.5 L/kg
[42]
  AUC0-12h ΔHR: -260 min-1·h
[43]
  AUC0-12h ΔMA: -131 units·h

## COc1ccc(C(=O)/C(Cc2cc(OC)c(OC)c(OC)c2)=C(\C(=O)O)c2ccc3nsnc3c2)cc1
[1]
  IC50: 340 nM
[7]
  IC50: 0.3 nM
[13]
  Kb: 794 nM
[36]
  Kb: 3.16 nM
